Screening data from PubChem.
Most compounds without a hit are left out; they make up all but 5.1% or so of the library.
NF-kB expr up: NF-kB expression increase, human neuronal cells | NF-kB reporter expression; stronger effect = higher value | fold change at 12.5 µM | 1.6% of 190,000 active | AID 1239; in the data active means fold change above about 3.3
APP 5'UTR act: APP 5'UTR luciferase reporter activation; SH-SY5Y APP 5'UTR luciferase reporter, luminescence; zero percent = DMSO vehicle wells; activation, % at 2 µM; 1% of 190,000 active; AID 1276;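 active means activation above a set limit, based on mean plus 3 SD of controls, cut at about 140% in these data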
STAT3 inh: inhibitors of IL-6 induced STAT3 signaling. 0.89% of 190,000 active. inhibition, % at 5.5 µM. U3A cells, IL-6 STAT3-luciferase reporter, luminescence; host cell line lacks STAT1;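 active means inhibition above the mean inhibition across all screened compounds plus 3 SD, cut at about 44% in these data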;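 further: 0% = DMSO only wells and 100% = 100 µM nifuroxazide control wells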
STAT1 blocker: STAT1 signaling inhibition; NIH 3T3 STAT1-luciferase reporter, IFN-gamma, luminescence; inhibition, % at 5.5 µM; 0.35% of 200,000 active;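 active means inhibition above a set limit, the mean inhibition across all tested compounds plus 3 SD, cut at about 34% in these data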;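 further: 0% = IFN-gamma with DMSO and 100% = IFN-gamma with 300 µM nifuroxazide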
STAT3 act: activators of IL-6 induced STAT3 signaling; AID 871; U3A cells, IL-6 STAT3-luciferase reporter, luminescence; 100% = signal with IL-6 EC80 alone; activation (% of control), % at 5.6 µM; 0.91% of 190,000 active;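 active means activation above the screen-wide mean of compound activation plus 3 SD, cut at about 130% in these data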;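 further: 0% = background luminescence of wells with medium and substrate only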
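Material: human STAT1-deficient U3A cells with stable STAT3-luciferase reporter / Probe or stimulus: IL-6 stimulus at 33 ng/mL final / Schedule: 1 h compound pre-exposure, 6 h IL-6 stimulation, 37 °C / Technique: luminescence / Read-out basis: percent of IL-6-only median luminescence / Control set: IL-6-only high control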
STAT1 activator: activators of IFN-gamma induced STAT1 signaling | NIH 3T3 STAT1-luciferase reporter, luminescence; 100% = IFN-gamma alone, no compound | activation (% of control), % at 5.5 µM | 2.6% of 200,000 active | AID 932;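 active means activation above the screen-wide mean activation plus 3 SD, cut at about 130% in these data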;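 further: raw ratio to IFN-gamma control signal so 100% means no change and 0% no light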
An asterisk follows results filed as active; . = not tested or not shown.

SMILES | NF-kB expr up | APP 5'UTR act | STAT3 inh | STAT1 blocker | STAT3 act | STAT1 activator
O=C(Nc1nccs1)c1ccc2c(=O)n3c(nc2c1)CCCCC3 | 1.21 | 66.4 | -8.4 | -35.2 | 106.7 | 132.0*
O=C(Cc1ccccc1)N/N=C/c1ccc2c(c1)OCO2 | 2.03 | 84.4 | -13.4 | -21.7 | 118.8 | 119.9
CCSCCOC(=O)C1=C(C)NC2=C(C(=O)CCC2)C1c1coc2ccccc2c1=O (stereo not drawn) | 0.8 | -12.7 | -51.3 | 5.3 | 144.5* | 95.2
CN(C)c1ccc(NC(=S)c2ccccn2)cc1 | 1.65 | 58.3 | 97.9* | 68.3* | 15.8 | 39.6
CCOc1ccc(-c2cn3ccccc3n2)cc1 | 4.8* | 207.3* | 89.0* | 53.4* | 29.0 | 50.0
Cc1cc(Cl)ccc1NC(=S)Nc1ccccn1 | 1.64 | 55.7 | -4.2 | -33.5 | 105.4 | 129.9*
O=C(N/N=C\c1ccc(Oc2ccccc2)cc1)c1csnn1 | 7.46* | 4.8 | 14.6 | -39.8 | 91.3 | 137.3*
c1ccc(CCn2nnnc2CN2CCCc3ccccc32)cc1 | 1.6 | 33.7 | -35.3 | -3.7 | 128.4 | 103.4
COc1cccc(NC(=O)Nc2cc(C)ccc2F)c1 | 1.5 | 42.1 | 12.5 | -20.2 | 93.8 | 118.3
C(=N\Nc1nc2ccccc2[nH]1)/c1ccncc1 | 1.06 | 9.8 | -2.7 | -30.4 | 106.7 | 128.5
COC(=O)N[C@H](CC(C)=O)c1ccccc1 | 1.02 | -12.0 | 4.2 | -3.7 | 94.1 | 103.3
O=C(Nc1nc2ccccc2[nH]1)c1cc2ccccc2o1 | 5.45* | 263.2* | 25.8 | -21.7 | 79.5 | 121.0
Cc1ccc(N=Cc2cc(Br)cc(Cl)c2O)cc1 | 1.51 | -9.0 | -1.7 | -6.7 | 105.4 | 104.5
CCN(CC)c1cnn(C/C(=N\OC)c2ccc(Cl)cc2)c(=O)c1Br | 0.78 | -8.8 | 15.5 | 10.6 | 88.5 | 90.2
O=C(NN=C1CCCCCCCCCCC1)c1cccnc1 | . | -14.1 | 3.1 | -10.9 | 101.8 | 108.1
Cc1nn(CC(=O)NCc2cccnc2)c(C)c1[N+](=O)[O-] | 0.96 | 1.5 | -0.9 | -8.6 | 107.2 | 106.0
CCn1c(-c2ccc(N)cc2)nc2ccccc21 | 1.08 | -1.3 | 1.5 | -14.9 | 106.5 | 113.5
CCOc1ncccc1C(=O)OCC(=O)c1ccc(C)c(C)c1 | 1.28 | -3.6 | -8.1 | -9.7 | 110.0 | 107.1
C=CCOc1ccc(/C=N/Nc2ccccn2)cc1OC | 2.55 | 91.1 | 22.4 | -44.1 | 88.3 | 138.4*
CCn1cnc2cc(NCc3ccncc3)ccc21 | 0.96 | 7.0 | 2.7 | -1.8 | 98.9 | 106.9
CCC(C)C(NC(=O)OC(C)(C)C)C(=O)NC(C)C(N)=O (stereo not drawn) | 1.05 | 21.5 | 11.4 | 2.0 | 92.3 | 96.4
CSc1ncccc1C(=O)NC(C)C1CC2CCC1C2 (stereo not drawn) | 1.07 | -13.1 | -1.5 | -3.1 | 105.9 | 101.6
Nc1c(-c2ccc(Cl)cc2)nnn1-c1ccccc1 | 3.01 | 89.3 | 5.6 | -35.1 | 98.9 | 132.1*
COc1ccc(C(=O)/C=C2\Sc3ccccc3N2C)cc1 | 7.29* | 195.2* | -14.7 | -33.0 | 114.8 | 131.7*
N#Cc1cc(C#N)c(N2CCN(c3ccccn3)CC2)nc1N | 0.97 | 68.0 | -16.2 | -38.6 | 119.2 | 135.5*
SMILES | NF-kB expr up | APP 5'UTR act | STAT3 inh | STAT1 blocker | STAT3 act | STAT1 activator
COC(=O)c1c(NC(=O)CN2CCN(C(=O)c3ccco3)CC2)c2c(C)cccc2n1C | 0.75 | 10.7 | 13.3 | 6.2 | 90.7 | 94.3
O=P(COCCOCCOCP(=O)(c1ccccc1)c1ccccc1)(c1ccccc1)c1ccccc1 | 0.92 | 1.1 | 11.8 | 6.8 | 93.6 | 92.3
COc1ccc(CCC(=O)N2CCc3ccccc32)cc1 | 2.16 | 37.4 | 20.1 | -35.8 | 84.4 | 132.7*
COc1cc(C=O)ccc1OCc1cccc(Br)c1 | 1.07 | 57.6 | -4.8 | -33.6 | 104.1 | 129.5*
Cc1ccc(C(=O)NCCc2ccc(F)cc2)s1 | 4.19* | 161.7* | 12.9 | -35.2 | 93.2 | 129.1*
Cc1ccccc1NC(=O)N1CCCC(c2nc(-c3ccc(C(C)C)cc3)no2)C1 (stereo not drawn) | 0.89 | 112.5 | 11.6 | -38.9 | 98.4 | 135.4*
Cc1cccc(C)c1NC(=S)/C(=C(\[O-])c1cccs1)[n+]1ccccc1 | 1.34 | -4.3 | 8.6 | -0.9 | 91.3 | 103.2
CNC(=O)C(=O)NCC1OCCN1S(=O)(=O)c1ccc2c(c1)OCCO2 (stereo not drawn) | 1.14 | -13.0 | 1.3 | 4.0 | 99.4 | 96.9
COC(=O)/C(=C/c1c[nH]c2ccccc12)[N+](=O)[O-] | 1.29 | 13.9 | -31.9 | 16.0 | 134.3* | 85.6
Cc1cc(C(=O)Nc2sc3c(c2C#N)CCC(C)C3)no1 (stereo not drawn) | 1.07 | 66.5 | 25.4 | -41.7 | 81.0 | 138.7*
CS(=O)(=O)N1CCN(Cc2ccc(C(F)(F)F)cc2)CC1 | 0.88 | 5.7 | 13.4 | 12.0 | 93.3 | 89.0
COc1ccc(-c2cn3cc(C)ccc3n2)cc1F | 2.44 | 146.6* | 87.2* | 63.2* | 25.7 | 40.5
CC(=O)c1c(C)[nH]c(C(=O)OCc2ccccc2F)c1C | 2.44 | 48.9 | 36.6 | -25.1 | 71.8 | 123.5
O=C(N/N=C/c1ccsc1)c1ccccn1 | 2.19 | 36.0 | -5.7 | -30.8 | 106.1 | 127.5
O=C(Nc1ccc(SC(F)F)cc1)c1ccc(F)cc1 | 4.7* | 107.3 | 19.8 | -39.0 | 84.3 | 137.3*
Cc1ccc(NS(=O)(=O)c2cc(C(=O)Nc3cccc(N(C)S(C)(=O)=O)c3)ccc2C)c(C)c1 | 0.52 | 5.0 | 7.4 | 13.3 | 95.5 | 88.2
CCOC(=O)c1ccc(N/C=C/C(=O)c2ccc(OC)cc2)cc1 | 1.56 | 4.6 | 17.1 | 2.3 | 90.5 | 98.0
[O-]/C(=C(\C(=S)Nc1ccc(SC(F)F)cc1)[n+]1ccccc1)c1ccc(Cl)cc1Cl | 4.7* | 3.0 | 16.5 | 0.6 | 87.6 | 98.4
CCC(=O)N1CCN(c2ccc(NC(=O)c3ccc([N+](=O)[O-])o3)cc2Cl)CC1 | 0.24 | -92.5 | -8.3 | -35.5 | 112.8 | 129.6*
CCS(=O)(=O)N1Cc2ccccc2CC1C(=O)Nc1nc2ccccc2[nH]1 (stereo not drawn) | 0.86 | 181.9* | -10.0 | -20.5 | 114.2 | 117.9
Cc1ccc(NC(=O)CSc2nnc(-c3ccncc3)o2)cc1C | 1.41 | 26.2 | 12.8 | -0.4 | 93.5 | 98.4
O=C(NNC(=O)c1ccc(NC(=O)c2ccccc2)cc1)c1ccccc1 | 1.05 | 1.6 | 2.9 | -0.8 | 97.5 | 100.9
Cc1cc(NC(=O)CSc2nc3ccccc3c(=O)n2C(C)c2ccccc2)no1 (stereo not drawn) | 3.63* | 22.2 | -33.3 | 11.9 | 134.5* | 89.1
C/C(=N\Nc1ccc(Cl)c(C(=O)O)c1)c1ccc2c(c1)OCO2 | 1.93 | 22.4 | -7.5 | -33.9 | 108.1 | 130.9*
O=C(Nc1ccc(Cl)cc1)OCc1ccccn1 | 2.58 | 70.8 | 4.2 | -41.7 | 97.7 | 143.8*
N#Cc1ccc(-c2nnnn2-c2ccc3c(c2)OCO3)cc1 | 1.32 | 21.2 | 0.8 | -4.7 | 101.5 | 104.3
C#Cc1ccc([C@@H]2C=C(C(=O)OCC=C)O[C@H](OCCCCO)C2)cc1 | 1.06 | 17.2 | . | 16.2 | . | 86.2
COc1ccc2cc3cc(C(=O)NCCCN4CCc5ccccc5C4)sc3nc2c1 | 3.7* | 106.5 | -38.6 | -34.0 | 128.3 | 134.8*
COC(=O)C1(CCSC)NC(c2ccc(O)c(OC)c2)C2C(=O)N(c3ccc(C)cc3)C(=O)C21 (stereo not drawn) | 0.97 | -8.2 | 9.2 | -3.9 | 95.0 | 101.6
